# Assay results published in ChEMBL document CHEMBL2046286, “Deconstructing 14-phenylpropyloxymetopon: minimal requirements for binding to mu opioid receptors” (Bioorg Med Chem, 2012).
# The source made the active and inactive calls. No cut-off for these calls is given here.
# Experiments:
# Assay type in all cases: tissue-based
# Mu-type opioid receptor = Mu-type opioid receptor (Rattus norvegicus, UniProt P33535); assay: (§1) Displacement of [3H]DAMGO from mu opioid receptor in rat brain homogenate after 1 hr by liquid scintillation counting
# Mu-type opioid receptor, sequence (P33535 whole entry): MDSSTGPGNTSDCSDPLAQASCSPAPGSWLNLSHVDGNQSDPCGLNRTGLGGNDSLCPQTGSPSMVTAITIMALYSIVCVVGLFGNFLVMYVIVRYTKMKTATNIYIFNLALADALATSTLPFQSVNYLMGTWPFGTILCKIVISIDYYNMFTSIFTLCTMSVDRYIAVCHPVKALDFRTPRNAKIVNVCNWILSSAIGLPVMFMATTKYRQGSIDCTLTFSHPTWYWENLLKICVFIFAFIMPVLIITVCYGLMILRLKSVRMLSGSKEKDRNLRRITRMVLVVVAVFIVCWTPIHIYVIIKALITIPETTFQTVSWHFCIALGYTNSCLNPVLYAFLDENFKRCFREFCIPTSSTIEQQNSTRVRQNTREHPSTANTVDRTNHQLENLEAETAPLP
# Outline: (§2)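 Competition with 12 concentrations of test compound, 1 h at 25°C; terminated by rapid vacuum filtration through GF/B filters presoaked in 0.5% polyethyleneimine. Bound radioactivity counted by liquid scintillation; Ki by Cheng-Prusoff.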
# [1] = target: Mu-type opioid receptor (Rattus norvegicus) (UniProt P33535); assay: as §1; outline: as §2
# Mu-type opioid receptor (Rattus norvegicus), sequence (P33535 whole entry): as above
# [2] = target: Delta-type opioid receptor (Rattus norvegicus) (UniProt P33533); assay: (§3) Displacement of [3H]DPDPE from delta opioid receptor in rat brain homogenate after 1 hr by liquid scintillation counting
# Delta-type opioid receptor (Rattus norvegicus), sequence (P33533 whole entry): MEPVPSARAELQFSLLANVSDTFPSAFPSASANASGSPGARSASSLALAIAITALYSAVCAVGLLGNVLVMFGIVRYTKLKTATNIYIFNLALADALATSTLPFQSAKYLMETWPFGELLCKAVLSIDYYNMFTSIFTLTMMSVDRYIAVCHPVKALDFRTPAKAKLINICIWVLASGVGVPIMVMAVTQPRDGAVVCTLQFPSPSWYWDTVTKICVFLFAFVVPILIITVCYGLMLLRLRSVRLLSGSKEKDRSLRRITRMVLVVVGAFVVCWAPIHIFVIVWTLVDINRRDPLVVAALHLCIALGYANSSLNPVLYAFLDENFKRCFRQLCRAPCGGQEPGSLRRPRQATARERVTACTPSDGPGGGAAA
# [3] = target: Kappa-type opioid receptor (Rattus norvegicus) (UniProt P34975); assay: (§4) Displacement of [3H]U69593 from kappa opioid receptor in rat brain homogenate after 1 hr by liquid scintillation counting
# Kappa-type opioid receptor (Rattus norvegicus), sequence (P34975 whole entry): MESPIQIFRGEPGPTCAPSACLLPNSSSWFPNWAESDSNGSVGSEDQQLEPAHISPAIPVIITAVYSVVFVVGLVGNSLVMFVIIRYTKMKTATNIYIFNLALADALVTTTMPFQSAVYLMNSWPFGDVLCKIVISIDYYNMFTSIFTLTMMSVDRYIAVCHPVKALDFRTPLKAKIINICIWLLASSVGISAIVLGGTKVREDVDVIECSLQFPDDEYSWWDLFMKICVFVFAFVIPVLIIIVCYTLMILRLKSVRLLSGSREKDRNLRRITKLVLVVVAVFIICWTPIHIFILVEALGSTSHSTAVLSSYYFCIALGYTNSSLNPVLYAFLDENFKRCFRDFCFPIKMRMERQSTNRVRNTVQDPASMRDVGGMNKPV
# [4] = target: Delta-type opioid receptor (Rattus norvegicus, UniProt P33533); assay: as §3
# Delta-type opioid receptor, sequence (P33533 whole entry): as the sequence (P33533 whole entry) above
# [5] = target: Kappa-type opioid receptor (Rattus norvegicus, UniProt P34975); assay: as §4
# Kappa-type opioid receptor, sequence (P34975 whole entry): as the sequence (P34975 whole entry) above
Ki (Mu-type opioid receptor) [µM],Activity [1],Activity [2],Activity [3],SMILES,Ki [4] [µM],Ki [5] [µM]
> 10,–,–,–,CCN(CC)C(=O)COCCCc1ccccc1,–,–
–,inactive,inactive,inactive,C(=C\c1ccccc1)/COCCN1CCCC1,–,–
–,inactive,inactive,inactive,c1ccc(CCCOCCN2CCCC2)cc1,–,–
> 10,–,–,–,CCN(CC)C(=O)COC/C=C/c1ccccc1,–,–
> 10,–,inactive,inactive,C=CCN(CC=C)CCOCCCc1ccccc1,–,–
> 10,–,–,–,CCCN(CCC)CCOCCCc1ccccc1,–,–
–,inactive,inactive,inactive,c1ccc(CCCOCCN2CCCCCC2)cc1,–,–
> 10,–,–,–,C(=C\c1ccccc1)/COCCN1CCCCCC1,–,–
> 10,–,–,–,CCCN(CCC)CCOC/C=C/c1ccccc1,–,–
–,inactive,inactive,inactive,c1ccc(CCCOCCN2CCCCC2)cc1,–,–
–,inactive,inactive,inactive,C(=C\c1ccccc1)/COCCN1CCCCC1,–,–
–,–,–,–,CN(CCCc1ccccc1)CCOC/C=C/c1ccccc1,> 10,> 10
> 10,–,–,–,CCN(CC)CCOCCCc1ccccc1,–,–
> 10,–,–,–,CN(C)CCOC/C=C/c1ccccc1,–,–
> 10,–,–,–,CCN(CC)CCOC/C=C/c1ccccc1,–,–
> 10,–,inactive,inactive,C=CCN(CC=C)CCOC/C=C/c1ccccc1,–,–
> 10,–,–,–,CN(C)CCOCCCc1ccccc1,–,–

SMILES,Ki (Mu-type opioid receptor) [µM],Activity [1],Activity [2],Activity [3],Ki [4] [µM],Ki [5] [µM]
CN(CCCc1ccccc1)CCOCCCc1ccccc1,1.52,–,–,–,6.65,> 10
CN(CCOC/C=C/c1ccccc1)Cc1ccccc1,3.04,–,–,–,> 10,> 10
CN(CCOCCCc1ccccc1)Cc1ccccc1,2.76,–,–,–,> 10,> 10
CN(CCOCCCc1ccccc1)CCc1ccccc1,2.31,–,–,–,–,> 10
CCCCN(CCCC)CCOCCCc1ccccc1,2.49,–,–,–,> 10,> 10
CCCCN(CCCC)CCOC/C=C/c1ccccc1,2.49,–,–,–,> 10,> 10
CN(CCOC/C=C/c1ccccc1)CCc1ccccc1,1.68,–,–,–,6.85,> 10
